NTR1 ag = agonists of human NTR1, primary screen, imaging, U2OS cells, beta-arrestin-GFP, high content; activation, % at 20 µM; NTR1-U2OS beta-arrestin-GFP spot imaging, agonist mode; Neurotensin receptor type 1 (Homo sapiens), P30989; 330,000 tested, 0.17% active;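 active = activation at or above 40% of the spot to cytoplasm intensity ratio, with at least 20 cells analyzed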;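 also: 0% = DMSO without peptide and 100% = 100 nM NTR1 peptide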
TAG inh = inhibitors of triacylglycerol accumulation, primary screen, cell-based, uHTS, fluorescence, H9c2 | H9c2 cells, Nile Red lipid (TAG) fluorescence; cells loaded with 200 µM oleic acid | 230,000 tested, 0.66% active | inhibition, % at 12.5 µM;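 active = pattern-corrected inhibition of lipid staining of at least 50% with the nuclear-stain viability signal not falling by more than 50%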;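 also: 0% = DMSO wells and 100% = triacsin C control wells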
Tb MetRS inh = T. brucei MetRS inhibitors, primary screen, biochemical, luminescence; inhibition, % at 11.9 µM; purified T. brucei MetRS, ATP depletion, Kinase-Glo luminescence; 360,000 tested, 0.4% active;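 active = inhibition above a per-plate cutoff of the control wells' mean inhibition plus 3 SD, cut at about 5.5% in these data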;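 also: 0% = DMSO wells median and 100% = median of wells with control inhibitor compound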
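Test system – parasite MetRS enzyme · Reagent – substrates ATP, L-methionine and bulk Escherichia coli tRNA · Doses – 11.9 µM compound single dose, 0.9% DMSO · Times – 15 min enzyme-compound preincubation, 2 h reaction, 10 min detection, 25 °C · Signal – Kinase-Glo luminescence, ATP depletion format · Controls – DMSO-only wells as low control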
aDG glyco up = activators of alpha-DG glycosylation, primary screen, uHTS, Pro5-aDG cells, AlphaScreen; alpha-DG glycosylation AlphaScreen (IIH6); 0% Pro5, 100% B10-LARGE cell signal; activation, % at 10 µM; 360,000 tested, 0.22% active; AID 624168, 2012;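 active = activation of at least 8% versus controls, or a plate z-score of at least 8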;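 also: Pro5 are CHO cells carrying HIG-tagged alpha-DG that lacks glycosylation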
MC4R barr agon = MC4R agonists recruiting beta-arrestin, primary screen, cell-based, luminescence, agonist arm of biased-ligand search. Melanocortin receptor 4 (Homo sapiens), P32245. U2OS MC4R beta-arrestin complementation; percent of melanotan II response, DMSO zero. activation, % at 8.9 µM. 360,000 tested, 0.98% active;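 active = activation above a per-plate cutoff, the mean activation of sample wells on that plate plus 3 SD, cut at about 8% in these data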
Target sequence (P32245 whole entry, looked up): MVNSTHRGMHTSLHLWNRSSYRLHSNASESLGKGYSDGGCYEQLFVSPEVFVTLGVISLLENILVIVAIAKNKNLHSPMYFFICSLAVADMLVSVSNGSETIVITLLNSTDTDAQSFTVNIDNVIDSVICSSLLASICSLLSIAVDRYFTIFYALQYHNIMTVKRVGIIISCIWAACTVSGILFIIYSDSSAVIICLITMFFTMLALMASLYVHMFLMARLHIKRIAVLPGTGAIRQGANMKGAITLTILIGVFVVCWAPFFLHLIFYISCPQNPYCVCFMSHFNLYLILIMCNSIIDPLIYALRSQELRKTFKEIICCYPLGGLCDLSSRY
MC4R antag cAMP = MC4R antagonists of cAMP signaling, primary screen, cell-based, TR-FRET, antagonist arm of biased-ligand search; Melanocortin receptor 4 (Homo sapiens), P32245; MC4R-expressing cells, MTII-stimulated cAMP, LANCE TR-FRET; inhibition, % at 6.5 µM; 360,000 tested, 0.48% active; AID 540295, 2011;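 active = inhibition above its plate's cutoff, the mean of tested wells on that plate plus 3 SD, cut at about 29% in these data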;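 also: 0% = Melanotan II alone and 100% = Melanotan II plus saturating MCL0020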
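Material – human MC4R-expressing U2OS cells · Repeats – no replicates · Detection – TR-FRET with Eu-cAMP and labeled anti-cAMP, 671 nm · Times – compound 30 min, challenge 1 h, detection 1 h · Compound – single nominal compound dose of 6.5 µM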
aDG conf = alpha-DG glycosylation enhancers, retest, confirmation, single concentration, Pro5-aDG cells | shares compounds with aDG glyco up | IIH6 AlphaLISA; scaled to LARGE-overexpressing B10 cells as 100% | activation, % at 10 µM (by protocol) | 600 tested, 17% active | AID 651671, 2012;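 active = activation of at least 7% in one or more replicates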;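 also: cells exposed to compound for two days before detection; 0% = DMSO-treated Pro5 cells and 100% = DMSO-treated B10-LARGE cells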
Starred values were filed as active, the others as inactive; / = no result shown. Hits are enriched below; roughly 2.4% of the tested compounds scored in any of these assays.

SMILES | NTR1 ag | TAG inh | Tb MetRS inh | aDG glyco up | MC4R barr agon | MC4R antag cAMP | aDG conf
COc1cc(C(=O)N/N=C/c2cn(Cc3ccccc3)c3ccccc23)ccc1O | 2 | -67 | -1 | 0 | -3 | -3 | /
O=C(NCCN1CCOCC1)c1ccc(Cl)c(S(=O)(=O)N2CCCCCC2)c1 | 0 | -6 | 0 | 4.7* | -2 | -1 | -1
COc1ccc(-c2csc(C(C)(O)c3cccc(F)c3)n2)cn1 (configuration not stated) | / | 7 | 0 | 0 | 7 | 0 | /
Cc1cc2cc(C)c(NCCNC(=O)c3ccccc3)nc2cc1C | 4 | 1 | 0 | 0 | -1 | 2 | /
N#Cc1ccc(-c2nc3c4ccccc4ccn3c2CC2CCCCC2)cc1 | / | / | -1 | 22* | / | / | 7.2*
Cc1nccn1-c1ccc(NC(=O)[C@H]2O[C@@H](n3ccc(N)nc3=O)[C@H](O)[C@@H]2O)cc1 | / | / | 0 | 0 | / | / | /
O=C(O)CCSc1nc2ccc(Br)cc2[nH]1 | -1 | / | 2 | 0 | 1 | 5 | /
CC[C@]1(C(=O)OC)[C@H]2C(=O)N(C)C(=O)[C@H]2[C@H]2CN=C(SCc3ccc(C(=O)OC)cc3)N21 | 1 | 5 | -1 | 5.9* | 2 | 12 | 1
COC(=O)[C@]1(CC(C)C)N[C@H](c2ccc(-c3ccccc3)cc2)[C@@H]2C(=O)N(C)C(=O)[C@@H]21 | 0 | 45 | 0 | 0 | -2 | 6 | /
Cc1c(C(=O)NC2CCCc3ccccc32)oc2ccc(S(=O)(=O)N3CCCCC3)cc12 (configuration not stated) | 4 | / | 0 | 0 | 0 | 17 | /
O=C(O)c1ccccc1C(=O)Nc1ccccc1NC(=O)c1ccccc1C(=O)O | -2 | 6 | -2 | 0 | 1 | 18 | /
COCCNC(=O)C1C(=O)Nc2ccccc2C(=O)N1Cc1ccccc1 (configuration not stated) | / | / | 0 | 0 | / | / | /
CN(CC(=O)Nc1cccc(F)c1)C(=O)c1ccc(N2C(=O)c3ccccc3C2=O)cc1 | -1 | -20 | 0 | 5.1* | 1 | 5 | -1
Cc1c(-c2ccc(F)cc2)nc(N)c(C#N)c1-c1cccnc1 | 2 | -42 | -1 | 0 | 1 | 10 | /
Cc1[nH]n(-c2ccccc2)c(=O)c1C=NC1CCCCC1 | 4 | / | 0 | 0 | -2 | -9 | /
O=C(NCCc1ccccc1)c1ccc(-c2ccc(F)cc2)o1 | 1 | 20 | -2 | 5.1* | 4 | -3 | -1
CN(c1ccccc1)S(=O)(=O)c1ccc(C(=O)NCc2cccs2)cc1 | 0 | -8 | 0 | 2.5* | -2 | -2 | 0
Cc1cc(C)n(-c2nc(NCCC(C)C)c3c4c(sc3n2)COC(C)(C)C4)n1 | / | / | 0 | 4.8* | 1 | 14 | 3
O=C(Nc1ccc(Oc2ccccc2)nc1)[C@H]1O[C@@H](n2ccc(=O)[nH]c2=O)[C@H](O)[C@@H]1O | / | / | 0 | 0 | / | / | /
CN(C)S(=O)(=O)c1cccc(NC(=O)c2ccc(COc3ccccc3)cc2)c1 | 14 | / | 1 | 3.1* | 1 | 11 | 1
CCCCN(CC)CCCNC(=O)c1cn(CC)c2ccc(S(=O)(=O)N3CCc4ccccc4C3)cc2c1=O | 4 | 31 | -1 | 8.5* | 0 | 2 | 2
CCCCN(C(=O)CCNC(=O)NC12CC3CC(CC(C3)C1)C2)c1c(N)n(CCC)c(=O)[nH]c1=O | 1 | 0 | -1 | 5.1* | -1 | 10 | 0
CCN1C(=O)S/C(=C\c2ccc(N3CCOCC3)cc2C)C1=O | 1 | 5 | 0 | 1 | 0 | 3 | /
CC[N+](C)(CC)CC(O)COCC1COc2ccccc2O1 (configuration not stated) | -1 | / | 0 | 4.6* | -1 | -3 | -1
COc1ccc(CN2C(=O)C(CC(=O)NCCCCc3ccccc3)CC(C(=O)N(C)C)=C2C)cc1 (configuration not stated) | / | 2 | -1 | 0 | -1 | 8 | /
SMILES | NTR1 ag | TAG inh | Tb MetRS inh | aDG glyco up | MC4R barr agon | MC4R antag cAMP | aDG conf
CCOc1cc(/C=N\NC(=O)c2ccc(NC(=O)C(C)(C)C)cc2)ccc1OC(=O)c1ccc(C)cc1 | 2 | 26 | 0 | 0 | 4 | -4 | /
O=C1OCCN1C(=O)[C@H]1[C@H](c2ccc(F)cc2)C(c2ccc(F)cc2)=NN1c1ccc(Br)cc1 | 8 | -3 | 0 | 0 | 1 | 8 | /
O=C(Nc1ccc(Cl)cc1)N1CCCN(Cc2ccc(F)cc2)C1 | 2 | / | 2 | 7.8* | 1 | 1 | 1
O=C(NC1CCCC1)C(C1CC1)n1c(C2CC2)nc2ccccc21 (configuration not stated) | / | / | -1 | 0 | / | / | /
Cc1nn(C)cc1CNC(=O)COc1ccc(Cl)cc1Cl | 1 | -6 | 1 | 15* | 0 | -3 | 0
Cc1ccc(NC(=O)CCNS(=O)(=O)c2cc(Br)cnc2N)c(Cl)c1 | 1 | / | / | / | / | / | /
O=[N+]([O-])c1cc(-c2nc(-c3ccncc3)no2)cc([N+](=O)[O-])c1 | 1 | / | 0 | 8.7* | -2 | 13 | 2
CCN(C(=O)c1ccc(C(C)(C)C)cc1)c1nnc(Cn2nnc3ccccc32)s1 | 4 | -30 | -1 | 7.9* | 0 | 1 | 3
C[C@@H]1CN([C@H](C)CO)C(=O)CCCn2nncc2CO[C@@H]1CN(C)C(=O)Nc1ccc(N2CCN(C)CC2)cc1 | / | 9 | -1 | 8.5* | 1 | 1 | 1
Cc1ccc(C(=O)Nc2nc(=O)n(C(=O)C3CC3)s2)cc1 | 1 | / | 0 | 0 | 1 | 14 | /
CCN1CCN(Cc2ccc(NC(=O)c3cc(NC(=O)c4nccnc4N)cc(OC)c3)cc2C(F)(F)F)CC1 | 15 | 15 | 0 | 0 | 0 | -1 | /
COc1cc(NC(=O)c2c(F)c(F)c(F)c(F)c2F)c(OC)cc1Cl | 13 | / | 1 | 7.7* | -3 | -35 | 0
Cc1cc(NC2=CC(=O)C(=O)c3ccccc32)no1 | / | -10 | 0 | 14* | -1 | -3 | 16*
Cc1cc(NCc2ccccn2)n2ncc(-c3ccc(Cl)cc3)c2n1 | 9 | 38 | 0 | 3.0* | -4 | -1 | 4.6*
